Bioassay records from PubChem.
Most compounds without a hit are left out; they make up all but 2.6% or so of the library.
Rad51 HR inh: human RAD51 strand exchange inhibitors, primary screen, biochemical, fluorescence; DNA repair protein RAD51 homolog 1 (Homo sapiens), Q06609; inhibition, % at 10 µM; actives 0.085% (n = 200,000); hRad51 DNA strand exchange, fluorescence dequenching;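 active = inhibition above 40% at the single screening dose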
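Test system – preformed human Rad51 ssDNA filaments · Reagent – Donor/quencher-labelled 47-bp dsDNA substrate · Incubation – 37 °C 15-min filament assembly, 30-min compound preincubation, 15-min exchange · Signal – FRET fluorescence dequenching, excitation 485 nm, emission 520 nm · Read-out – percent inhibition from fluorescence, normalised to plate control and blank means · Benchmarks – plate control and blank wells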
HSV replic up: enhancers of HSV replication in host cells, fold increase, host cell viability; HSV replication augmentation in cells; maximum fold increase; actives 0.005% (n = 220,000); AID 1956, 2009; in the data active = maximum fold increase above about 1.5; tested in PC3 cells
HSF1 inh: HSF1 inhibitors in luciferase reporter cells, primary screen, cell-based, NIH3T3, luminescence. NIH3T3-HGL HSE-luciferase, MG132-induced, luminescence 8 h; hits give low values. activity change, negative = inhibition, % at 7.5 µM (by protocol). actives 0.77% (n = 300,000). AID 2098, 2009;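 active = more than half of replicate wells show activity change below -50%, luminescence cut by over half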;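 note: luciferase reports HSF-1 transcriptional activity via heat shock element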
Mdm2 ligase inh: MDM2-luciferase reporter signal enhancers, primary screen, MDM2 E3 ligase inhibitor project, cell-based, luminescence, 1536-well | signal enhancement, % at 5 µM | AID 1230, 2008 | cell-based MDM2 ubiquitination luciferase reporter, 2 h; 0 = plate control, 100 = twice control, blank-subtracted | E3 ubiquitin-protein ligase Mdm2 (Homo sapiens), Q00987 | actives 0.11% (n = 210,000);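 active = signal enhancement of 30% or more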;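 note: luminescence tracks abundance of the self-degrading MDM2-luciferase fusion protein; higher signal means inhibition of MDM2 E3 ligase activity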
Target sequence (Q00987 whole entry, looked up, the tested form may be a part): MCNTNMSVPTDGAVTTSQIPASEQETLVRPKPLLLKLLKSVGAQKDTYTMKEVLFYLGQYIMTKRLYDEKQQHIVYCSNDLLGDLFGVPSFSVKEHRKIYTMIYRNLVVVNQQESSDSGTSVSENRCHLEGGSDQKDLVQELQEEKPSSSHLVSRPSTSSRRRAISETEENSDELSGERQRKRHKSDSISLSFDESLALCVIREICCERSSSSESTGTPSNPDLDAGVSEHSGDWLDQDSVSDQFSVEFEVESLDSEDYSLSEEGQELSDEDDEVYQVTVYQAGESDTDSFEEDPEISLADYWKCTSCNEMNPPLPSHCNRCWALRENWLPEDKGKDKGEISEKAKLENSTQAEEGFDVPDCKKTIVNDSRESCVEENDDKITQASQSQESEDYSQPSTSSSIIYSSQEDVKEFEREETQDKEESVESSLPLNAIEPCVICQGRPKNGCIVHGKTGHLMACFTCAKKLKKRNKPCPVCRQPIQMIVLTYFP
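Timing – 2 h compound exposure at 37 °C · Assay system – mammalian cells stably expressing self-ubiquitinating, self-degrading MDM2 E3–luciferase fusion · Amount – 2000 cells seeded into each well · Measure – % luminescence enhancement versus blank-corrected plate control mean · Measured by – SteadyLite luminescence, 15 min reagent step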
HSF1 activator: HSF-1 activators, primary screen, NIH3T3-HGL cells, MG132 stress, luminescence, single point; NIH3T3-HGL HSF-1 luciferase reporter, 8 h; 100% = twice DMSO control signal; activation, % at 9 µM; actives 1.7% (n = 300,000); AID 504408, 2011;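 active = mean replicate activation of at least 50% with a set share of replicates each reaching 50%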
Hsp70 act: Hsp70 transcriptional activators, primary screen, cell-based, HeLa, Hsp70 promoter luciferase, luminescence, 10 µM. HeLa Hsp70 promoter luciferase reporter; scaled: vehicle 0, proteasome-inhibitor control 100%. activation, % at 10 µM. actives 0.04% (n = 200,000);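 active = activation above the mean across all tested compounds plus 3 SD, cutoff set per campaign, cut at about 5.5% in these data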
Large screens that a line does not name were inactive.

CC(C)c1[nH]nc2c1C(c1ccco1)C(C#N)=C(N)O2 (configuration not stated)	HSF1 activator 55
O=C(CCN1CCN(Cc2ccccc2)CC1)NNC(=O)Nc1cccc(C(F)(F)F)c1	none (no result: Rad51 HR inh, HSV replic up, Mdm2 ligase inh, Hsp70 act)
C=CCc1ccc(OCc2ccc(C(=O)Nc3ccc(NC(C)=O)cc3)o2)c(OC)c1	HSF1 activator 57 (no result: Rad51 HR inh, HSV replic up, Mdm2 ligase inh, Hsp70 act)
Cc1cc(C)cc(NC(=O)Cc2ccc(-n3cccc3)cc2)c1	none
CN1C(=O)C(C)(C)c2cc(S(=O)(=O)N3CCC(C(=O)NCc4ccc(Cl)cc4)CC3)ccc21	HSF1 activator 65.6 (no result: Rad51 HR inh, HSV replic up, Mdm2 ligase inh, Hsp70 act)
O=C(/C=C/c1ccc(O)cc1)c1ccccc1	HSF1 activator 84 (no result: Rad51 HR inh, Hsp70 act)
O=C(/C=C/c1ccc(Cl)cc1)NC(=S)Nc1ccc(NC(=O)c2ccco2)cc1	HSF1 activator 64
COc1ccc(OCC(=O)Nc2cccc(OC)c2)cc1	none
Cc1ccc2nc(Br)c3c(c2c1)OC(CBr)C3 (configuration not stated)	none (no result: Rad51 HR inh, HSV replic up, Mdm2 ligase inh, Hsp70 act)
CCOc1ccc(CSc2nc(C)cc(COC)c2C#N)cc1OCC	none (no result: Rad51 HR inh, HSV replic up, Mdm2 ligase inh, Hsp70 act)
Cc1ccc(CN2CCN(Cc3ccc(O)cc3)CC2CCO)o1 (configuration not stated)	none
CCOc1ccc(NC(=S)NC(=O)c2ccco2)cc1	HSF1 activator 52 (no result: Rad51 HR inh, Mdm2 ligase inh, Hsp70 act)
CCc1cc(C)cc(OCCNC(=O)c2cncc(Br)c2)c1	HSF1 inh -62
C/C(=N\NC(=O)Cn1ccc(C(F)(F)F)n1)c1ccco1	none
O=C(O)c1ccc(/C=N/NC(=O)c2ccc3c(c2)OCCO3)cc1	none (no result: Rad51 HR inh, HSV replic up, Mdm2 ligase inh, Hsp70 act)
CCCOC(=O)C(C)n1cnc2scc(-c3ccc(C)cc3)c2c1=O (configuration not stated)	none (no result: Rad51 HR inh, HSV replic up, Mdm2 ligase inh, Hsp70 act)
COc1cccc(/C=C/C(=O)OCC(=O)Nc2cccc(S(=O)(=O)N3CCOCC3)c2)c1OC	none (no result: Rad51 HR inh)
Cc1ccc(NS(=O)(=O)c2cc3[nH]c(=O)c(=O)[nH]c3cc2C)c(C)c1	none (no result: Rad51 HR inh, HSV replic up, Mdm2 ligase inh, Hsp70 act)
Cc1ccc(C(=O)N2CCc3ccccc32)cc1	HSF1 activator 66 (no result: Mdm2 ligase inh)
Fc1ccc(NC(=S)Nc2cc(Cl)ccc2Cl)cc1	HSF1 activator 77
O=C(CN1C(=O)S/C(=C\C=C\c2ccccc2)C1=O)Nc1ccc(O)cc1	HSF1 activator 59
CCCCn1c(SCc2nc3ccccc3s2)nc2cc(S(N)(=O)=O)ccc21	HSF1 activator 75
O=[N+]([O-])c1ccc(-c2cnc(SCc3ccccc3Cl)[nH]2)cc1	HSF1 activator 56
CC(=O)c1cccc(NC(=O)CN2CCN(Cc3ccccc3)CC2)c1	none (no result: Rad51 HR inh, HSV replic up, Mdm2 ligase inh, Hsp70 act)
Cc1cc(C)cc(Oc2coc3cc(OC(=O)c4cccs4)ccc3c2=O)c1	none
CN(C)c1ccc(-n2cccc2/C=C/[N+](=O)[O-])cc1	HSF1 activator 95.2 (no result: HSV replic up)
CC(C)Cn1c(/C=C/c2ccccc2)nc2ccccc21	HSF1 activator 88.6
CCOP(=O)(OCC)c1nc(-c2ccccc2Cl)oc1N1CCOCC1	none
Cc1cc(S(=O)(=O)N2CCOCC2)ccc1OCC(=O)N1CCCC1	none (no result: Rad51 HR inh, HSV replic up, Mdm2 ligase inh, Hsp70 act)
O=C(/C=C/Sc1ccccc1)c1ccc(Cl)cc1	HSF1 activator 160.7
Cc1ccc(N/C=C(/C#N)c2ccsc2)cc1C	HSF1 activator 101
COc1ccc(S(=O)Cc2ccc(C(=O)N3CCN(c4cccc(C)c4C)CC3)o2)cc1 (configuration not stated)	none (no result: Rad51 HR inh, HSV replic up, Mdm2 ligase inh, Hsp70 act)
O=C(Nc1cccc(S(=O)(=O)NC2=NCCCCC2)c1)C1COc2ccccc2O1 (configuration not stated)	none
